Experimental data taken from publication PMC7116464 (Biochemical pharmacology, 2019).
One block for each compound: values may come before it.

Tests used:
[1] = test system: Leishmania tarentolae promastigotes (LtP); assay: Viability assay of LtP; assay type: cell-based; details: calculated from IC50, J774/IC50, LtP
J774 macrophages = assay: Viability assay of J774 cells; assay type: cell-based, murine; details: Mus musculus, J774, read-out: IC50 J774
How it was run: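 J774A.1 macrophages seeded at 1 × 10^5/mL in DMEM/10% FCS and allowed to attach for 24 h (37 °C, 5% CO2). Wells washed with PBS and refilled with medium. Compounds added from 25 or 200 µM in five 1:5 serial dilutions, triplicate. After 24 h, 20 µM resazurin (final) added for 4 h; fluorescence read at ex 560/em 590 nm.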

[2] = test system: Leishmania tarentolae promastigotes (LtP); assay type: cell-based; details: for IC50: Leishmania tarentolae, read-out: IC50 in the absence of additional inhibitors; for influence on the antileishmanial action (IC50) of Asc and Art: PIH 100 µM, SnMP 50 µM, CrMP 50 µM, NAC 2 mM, LtP in YEM/PBS with 6 µM hemin
[3] = test system: labile iron pool (LIP) in LtP; assay: Low temperature EPR spectroscopy of the labile iron pool in LtP; assay type: cell-based, Leishmania tarentolae; details: 1 mM EP, 1 h at 26 °C, EPR at 77 K
[4] = test system: HO-like activity in LtP homogenates; assay: Heme oxygenase-like activity; assay type: biochemical, Leishmania tarentolae
splenic parasite burden = details: Art orally 25 mg/kg body weight vs SAG 20 mg/kg body weight; cited from earlier work
[5] = test system: Leishmania tarentolae promastigotes (LtP); assay: Metal; assay type: cell-based; details: 0 - 3 days; for iron content in LtP: 10 µM SnMP or 1 µM ZnPP, ICP-OES
How it was run: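 Promastigotes (3.6 × 10^7/mL at day 0, OD600 0.3) grown in medium alone, with 10 µM SnMP or with 1 µM ZnPP for 0–3 days at 27 °C. After acid digestion (final 2 h at 75 °C), Fe measured by ICP-OES against 0.01–10 ppm standards. Sn measured by ICP-MS (120Sn, 0.1–100 ppb standards, isotope-corrected) after further 3-fold dilution. Results given as amol/cell.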

[6] = test system: hemin degradation in LtP homogenates and SGF/MCF fractions; assay: Hemin degradation in LtP homogenates and SGF/MCF subfractions by HPLC; assay type: biochemical, Leishmania tarentolae; details: 40 µM ZnPP, 7 µM hemin, 0, 2 or 4 h at 26 °C
How it was run: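 LtP homogenates from hypo-osmotic lysis and freeze–thaw (37 mg protein/mL), or pooled SGF/MCF pellets from differential centrifugation (3.7 mg protein/mL). Samples diluted in phosphate buffer pH 7.4 with 7 µM hemin plus 1.1 mM NADPH or 40 µM ZnPP; 0, 2 or 4 h at 26 °C. Hemin followed by HPLC-UV, normalised to 0 h; mean ± SD, n = 3.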

[7] = SnMP or CrMP 38 µM, 77 µM, hemin 6.67 µM, NADPH 1 mM, RLS, 27 °C, 30 min

Compound: C[C@H]1[C@H](OC(=O)CCC(=O)O)O[C@@H]2O[C@@]3(C)CC[C@H]4[C@H](C)CC[C@@H]1[C@@]24OO3 [Arsu, artesunate]
- IC50, J774/IC50, LtP (selectivity index) [1]: 9
- IC50 (J774 macrophages): 16.9 ± 5.2 µM

Compound: C[C@@H]1CC[C@H]2[C@@H](C)C(=O)O[C@@H]3O[C@@]4(C)CC[C@@H]1[C@]32OO4 [Art, artemisinin]
- IC50 (J774 macrophages): 192 ± 41.1 µM
- IC50 [2]: 2.96 ± 0.71 µM
- influence on the redox state of the LIP (apparent Fe3+) [3]: influences the redox state of the LIP in LtP to a much lesser extent than Asc
- HO-like activity (bilirubin formation) ([4]; Art 500 µM in the presence of catalase 2520 U/mL): inhibited the HO-like activity in LtP homogenates
- splenic parasite burden (splenic parasite burden): reduce the splenic parasite burden slightly more than sodium antimony gluconate (SAG)

Compound: CC(C)C12C=CC(C)(CC1)OO2 (centres unmarked) [Asc, Ascaridole]
- IC50, J774/IC50, LtP (selectivity index) [1]: 7
- IC50 (J774 macrophages): 202 ± 38.2 µM
- IC50 [2]: 28.3 ± 6.7 µM

Compound: C[C@H]1[C@@H](O)O[C@@H]2O[C@@]3(C)CC[C@H]4[C@H](C)CC[C@@H]1[C@@]24OO3 [DHA, dihydroartemisinin]
- IC50, J774/IC50, LtP (selectivity index) [1]: 20
- IC50 (J774 macrophages): 14.8 ± 6.49 µM

Compound: C[C@@H]1CC[C@H]2[C@@H](C)C(=O)O[C@@H]3O[C@@]4(C)CC[C@@H]1[C@]32O4 [DeoxyArt, deoxyartemisinin]
- IC50, J774/IC50, LtP (selectivity index) [1]: 1
- IC50 (J774 macrophages): > 200 µM

Compound: CC(=O)N[C@@H](CS)C(=O)O [NAC, N-acetylcysteine]
- influence on the antileishmanial action (IC50) of Asc and Art [2]: inhibited the action of Asc and even stronger that of Art

Compound: Cc1ncc(CO)c(/C=N/NC(=O)c2ccncc2)c1O [PIH, Pyridoxal isonicotinoyl hydrazone]
- influence on the antileishmanial action (IC50) of Asc and Art [2]: non-selectively inhibited the action of both Asc and Art in a similar fashion

Compound: N=C(N)c1ccc(OCCCCCOc2ccc(C(=N)N)cc2)cc1 [Pen, pentamidine isethionate]
- IC50, J774/IC50, LtP (selectivity index) [1]: 15
- IC50 (J774 macrophages): 12.3 ± 3.96 µM

Compound: C=CC1=C(C)c2cc3[n-]c(cc4nc(cc5[n-]c(cc1n2)c(C)c5C=C)C(C)=C4CCC(=O)O)c(CCC(=O)O)c3C.[Zn+2] [ZnPP, zinc protoporphyrin]
- iron content in LtP [5]: small decline but no total inhibition of iron import into LtP
- hemin degradation [6]: strongly inhibited

- HO-like activity (bilirubin formation) [4, 7]: inhibit this HO-like activity
Compound: Tin mesoporphyrin [SnMP]
- iron content in LtP [5]: almost identical over several days
- Sn accumulation in LtP ([5]; 10 µM SnMP, ICP-MS): taken up into LtP
- influence on the antileishmanial action (IC50) of Asc and Art [2]: inhibited the antileishmanial activity of Art stronger than that of Asc

- HO-like activity (bilirubin formation) [4, 7]: inhibit this HO-like activity
Compound: chromium mesoporphyrin [CrMP]
- influence on the antileishmanial action (IC50) of Asc and Art [2]: inhibited the antileishmanial activity of Art stronger than that of Asc
